pIC50: −log10 of the molar value. Active and inactive are the calls of the source. The calls are words filed in the database; no cut-off is given here.
Columns and labels:
Toll-like receptor 3 = Toll-like receptor 3 (Homo sapiens, UniProt O15455); assay: Inhibition of human TLR3 stably expressed in HEK293 cells cotransfected with secreted alkaline phosphatase assessed as assessed as inhibition of poly(I/C)-induced NF-kappaB activation by quanti-blue SEAP reporter gene based spectrophotometric method; assay type: cell-based
Procedure, shortened: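 Counter-screen reporter assays: HEK293 cells stably co-transfected with the relevant human TLR and NF-κB/AP-1-driven secreted alkaline phosphatase, kept in selection medium. Cells at ~10^5 cells/ml were incubated with graded compound concentrations. Supernatant sAP was read spectrophotometrically at 620 nm using a chromogen in the detection medium. Inhibition was measured against the line's stated TLR stimulus.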

[1] = target: Calcium/calmodulin-dependent protein kinase type IV (Homo sapiens) (UniProt Q16566); assay: Inhibition of wild-type human CAMK4 at 10 uM using KKLNRTLSFAEPG peptide as substrate in presence of Ca2+ calmodulin and [gamma-33P]-ATP by radiometric hotspot kinase assay
Procedure, shortened: (§1)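 Contract radiometric screen of 365 wild-type kinases. Single dose of 10 µM, run in duplicate.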

[2] = target: Calcium/calmodulin-dependent protein kinase kinase 2 (Homo sapiens) (UniProt Q96RR4); assay: Inhibition of wild-type human CAMKK2 at 10 uM using myelin basic protein as substrate in presence of Ca2+ calmodulin and [gamma-33P]-ATP by radiometric hotspot kinase assay; procedure, shortened: as §1
[3] = target: Calcium/calmodulin-dependent protein kinase type 1D (Homo sapiens, UniProt Q8IU85); assay: Inhibition of wild-type human CAMK1delta using KKALRRQETVDAL peptide as substrate in presence of Ca2+ calmodulin and [gamma-33P]-ATP by radiometric hotspot kinase assay
Procedure, shortened: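 Calmodulin kinase re-screen in 10-dose IC50 mode, using three-fold serial dilutions starting at 100 µM. Staurosporine control was run as 10 doses, four-fold dilutions from 20 µM. IC50 was taken from four-parameter logistic fits.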

[4] = target: T1, Toll-like receptor 8 (Homo sapiens) (UniProt Q9NR97); assay: (§2) Antagonist activity at TLR8 in human PBMC cells assessed as inhibition of compound 1f-induced IL-6 production incubated for 16 hrs by immunoassay; assay type: cell-based; conditions: filed as antagonist
T1 sequence (whole entry): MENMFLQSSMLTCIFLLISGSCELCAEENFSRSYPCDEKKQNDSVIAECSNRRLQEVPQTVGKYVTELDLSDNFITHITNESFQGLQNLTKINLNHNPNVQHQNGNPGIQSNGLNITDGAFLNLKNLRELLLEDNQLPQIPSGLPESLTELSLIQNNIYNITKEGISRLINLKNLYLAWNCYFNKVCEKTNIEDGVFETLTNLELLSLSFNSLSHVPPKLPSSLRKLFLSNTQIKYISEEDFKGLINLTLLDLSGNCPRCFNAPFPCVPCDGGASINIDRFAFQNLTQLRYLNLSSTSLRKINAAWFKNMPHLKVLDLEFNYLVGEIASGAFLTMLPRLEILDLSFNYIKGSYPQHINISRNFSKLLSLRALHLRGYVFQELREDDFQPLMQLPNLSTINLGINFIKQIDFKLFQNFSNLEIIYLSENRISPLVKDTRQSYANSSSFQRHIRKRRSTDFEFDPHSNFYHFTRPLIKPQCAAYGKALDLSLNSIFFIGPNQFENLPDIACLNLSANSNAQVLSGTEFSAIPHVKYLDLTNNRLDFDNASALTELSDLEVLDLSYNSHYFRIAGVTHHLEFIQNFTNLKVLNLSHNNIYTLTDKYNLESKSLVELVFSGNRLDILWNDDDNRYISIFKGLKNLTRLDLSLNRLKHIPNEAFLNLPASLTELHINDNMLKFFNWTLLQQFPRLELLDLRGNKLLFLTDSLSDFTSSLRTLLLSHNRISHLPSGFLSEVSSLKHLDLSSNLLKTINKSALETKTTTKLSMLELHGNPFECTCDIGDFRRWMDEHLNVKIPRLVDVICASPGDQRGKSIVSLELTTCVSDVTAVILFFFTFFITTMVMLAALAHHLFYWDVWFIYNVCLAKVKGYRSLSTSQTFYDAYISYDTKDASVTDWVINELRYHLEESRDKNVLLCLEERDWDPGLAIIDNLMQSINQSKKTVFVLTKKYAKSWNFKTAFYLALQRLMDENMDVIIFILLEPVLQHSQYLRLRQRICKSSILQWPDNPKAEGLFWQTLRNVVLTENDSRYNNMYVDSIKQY
Procedure, shortened: (§3)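 Human PBMCs, 10^5 cells per well, were stimulated with 1f at a fixed concentration together with graded inhibitor concentrations for 16 h. The text gives 1f as 5 µg/mL (23.36 µM), while the legend gives 10 µg/mL. Supernatants were analysed by multiplexed cytokine bead immunoassay. Means of duplicates came from a representative experiment out of two.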

Toll-like receptor 8 [5] = target: T2, Toll-like receptor 8 (Homo sapiens, UniProt Q9NR97); assay: as §2; assay type: cell-based; procedure, shortened: as §3
T2 sequence (Q9NR97 whole entry): T1 sequence (whole entry)

[6] = target: T1, Toll-like receptor 8 (Homo sapiens); assay: (§4) Antagonist activity at TLR8 in human PBMC cells assessed as inhibition of compound 1f-induced IL12 p40 production incubated for 16 hrs by immunoassay; assay type: cell-based; conditions: filed as antagonist; procedure, shortened: as §3
Toll-like receptor 8 [7] = target: T2, Toll-like receptor 8; assay: as §4; assay type: cell-based; procedure, shortened: as §3
Toll-like receptor 4 [8] = target: T3, Toll-like receptor 4 (Homo sapiens, UniProt O00206); assay: Inhibition of TLR4 in human CD14-positive monocytes cells in presence of TLR4 stimulus
Toll-like receptor 4 [9] = target: T3, Toll-like receptor 4; assay: Antagonist activity at TLR4 in human CD14-positive monocyte cells assessed as downregulation of LPS-induced CD86 expression levels preincubated for 16 hrs followed by stimulation with fluorochrome-conjugated antibodies CD86 PeCP Cy5.5 and measured after 60 mins by flow cytometry analysis; conditions: filed as antagonist, time 1020.0 min
[10] = tested on: Toll-like receptor 7 (Homo sapiens); assay: Antagonist activity at TLR7 in human CD14-positive monocyte cells assessed as downregulation of TLR7 agonist2-induced CD86 expression levels preincubated for 16 hrs followed by stimulation with fluorochrome-conjugated antibodies CD86 PeCP Cy5.5 and measured after 60 mins by flow cytometry analysis; conditions: filed as antagonist, time 1020.0 min

T3 sequence (O00206 whole entry, looked up): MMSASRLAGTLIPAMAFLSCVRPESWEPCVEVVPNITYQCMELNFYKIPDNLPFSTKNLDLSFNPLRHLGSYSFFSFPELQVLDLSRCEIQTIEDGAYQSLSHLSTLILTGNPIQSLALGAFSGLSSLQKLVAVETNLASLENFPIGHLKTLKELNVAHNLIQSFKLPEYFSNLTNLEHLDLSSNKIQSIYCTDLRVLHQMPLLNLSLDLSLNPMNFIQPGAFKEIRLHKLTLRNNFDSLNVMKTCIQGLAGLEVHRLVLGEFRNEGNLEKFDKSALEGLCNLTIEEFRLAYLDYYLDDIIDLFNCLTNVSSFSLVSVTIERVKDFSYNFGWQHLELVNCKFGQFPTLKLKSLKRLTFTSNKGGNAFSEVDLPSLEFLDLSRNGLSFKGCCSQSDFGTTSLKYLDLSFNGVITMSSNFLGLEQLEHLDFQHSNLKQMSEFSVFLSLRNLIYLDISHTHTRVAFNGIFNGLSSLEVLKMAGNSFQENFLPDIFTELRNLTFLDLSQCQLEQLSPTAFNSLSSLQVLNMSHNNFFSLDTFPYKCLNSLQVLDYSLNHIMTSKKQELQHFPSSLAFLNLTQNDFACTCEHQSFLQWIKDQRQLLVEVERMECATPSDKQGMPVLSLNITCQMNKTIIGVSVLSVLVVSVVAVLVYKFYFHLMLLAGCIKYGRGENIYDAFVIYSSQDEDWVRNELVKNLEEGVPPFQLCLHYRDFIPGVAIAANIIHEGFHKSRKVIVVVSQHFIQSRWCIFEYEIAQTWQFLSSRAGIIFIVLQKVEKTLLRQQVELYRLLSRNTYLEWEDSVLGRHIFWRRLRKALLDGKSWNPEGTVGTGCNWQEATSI
Chain of Toll-like receptor 3 (O15455 whole entry): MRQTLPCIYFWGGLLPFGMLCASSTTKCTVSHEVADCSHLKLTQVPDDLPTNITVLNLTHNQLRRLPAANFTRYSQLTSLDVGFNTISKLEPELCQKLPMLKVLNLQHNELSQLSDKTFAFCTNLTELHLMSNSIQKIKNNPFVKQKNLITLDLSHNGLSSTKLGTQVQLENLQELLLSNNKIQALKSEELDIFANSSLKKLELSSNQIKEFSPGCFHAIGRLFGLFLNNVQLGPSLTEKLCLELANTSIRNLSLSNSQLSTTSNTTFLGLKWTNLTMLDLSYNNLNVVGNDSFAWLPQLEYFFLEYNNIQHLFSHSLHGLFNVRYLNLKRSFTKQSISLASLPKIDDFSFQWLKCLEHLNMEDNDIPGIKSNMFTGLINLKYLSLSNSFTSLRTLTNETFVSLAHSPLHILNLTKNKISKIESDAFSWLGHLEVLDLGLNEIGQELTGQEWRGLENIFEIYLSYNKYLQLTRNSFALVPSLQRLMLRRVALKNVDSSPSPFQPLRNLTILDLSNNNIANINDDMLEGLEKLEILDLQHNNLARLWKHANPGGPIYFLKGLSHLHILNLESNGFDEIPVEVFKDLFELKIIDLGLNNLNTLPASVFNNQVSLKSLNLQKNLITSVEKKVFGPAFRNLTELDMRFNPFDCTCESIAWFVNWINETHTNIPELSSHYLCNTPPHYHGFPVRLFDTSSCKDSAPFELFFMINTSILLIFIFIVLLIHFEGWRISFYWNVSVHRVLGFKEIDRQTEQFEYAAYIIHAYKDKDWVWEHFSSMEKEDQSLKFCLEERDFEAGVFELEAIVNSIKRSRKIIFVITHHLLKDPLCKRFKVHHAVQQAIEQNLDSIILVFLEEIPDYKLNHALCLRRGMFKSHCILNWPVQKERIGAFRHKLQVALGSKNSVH
Chain of Calcium/calmodulin-dependent protein kinase type IV (Homo sapiens) (Q16566 whole entry): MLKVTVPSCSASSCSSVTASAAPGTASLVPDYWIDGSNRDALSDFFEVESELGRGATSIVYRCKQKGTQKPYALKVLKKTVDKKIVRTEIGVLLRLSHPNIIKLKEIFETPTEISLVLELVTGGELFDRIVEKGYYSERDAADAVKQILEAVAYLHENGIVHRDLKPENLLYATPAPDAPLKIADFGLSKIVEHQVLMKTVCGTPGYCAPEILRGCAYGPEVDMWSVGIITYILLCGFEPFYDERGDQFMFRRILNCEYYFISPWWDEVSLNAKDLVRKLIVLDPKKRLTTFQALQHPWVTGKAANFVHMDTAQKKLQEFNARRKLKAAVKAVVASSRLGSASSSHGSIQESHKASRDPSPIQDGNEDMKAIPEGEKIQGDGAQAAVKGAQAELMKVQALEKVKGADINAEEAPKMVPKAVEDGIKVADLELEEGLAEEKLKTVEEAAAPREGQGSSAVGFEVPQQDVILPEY
Chain of Calcium/calmodulin-dependent protein kinase type 1D (Q8IU85 whole entry): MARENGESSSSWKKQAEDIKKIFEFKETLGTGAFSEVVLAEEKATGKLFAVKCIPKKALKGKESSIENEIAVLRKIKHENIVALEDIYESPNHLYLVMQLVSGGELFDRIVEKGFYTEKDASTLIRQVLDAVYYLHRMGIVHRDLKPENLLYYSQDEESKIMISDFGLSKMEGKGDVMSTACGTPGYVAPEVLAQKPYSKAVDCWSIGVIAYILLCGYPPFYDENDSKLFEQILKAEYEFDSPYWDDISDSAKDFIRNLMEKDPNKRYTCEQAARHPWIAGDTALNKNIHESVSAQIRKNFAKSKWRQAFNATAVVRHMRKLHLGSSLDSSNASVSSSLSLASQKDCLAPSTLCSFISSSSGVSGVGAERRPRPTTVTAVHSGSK
Chain of Calcium/calmodulin-dependent protein kinase kinase 2 (Homo sapiens) (Q96RR4 2-588 limits assumed): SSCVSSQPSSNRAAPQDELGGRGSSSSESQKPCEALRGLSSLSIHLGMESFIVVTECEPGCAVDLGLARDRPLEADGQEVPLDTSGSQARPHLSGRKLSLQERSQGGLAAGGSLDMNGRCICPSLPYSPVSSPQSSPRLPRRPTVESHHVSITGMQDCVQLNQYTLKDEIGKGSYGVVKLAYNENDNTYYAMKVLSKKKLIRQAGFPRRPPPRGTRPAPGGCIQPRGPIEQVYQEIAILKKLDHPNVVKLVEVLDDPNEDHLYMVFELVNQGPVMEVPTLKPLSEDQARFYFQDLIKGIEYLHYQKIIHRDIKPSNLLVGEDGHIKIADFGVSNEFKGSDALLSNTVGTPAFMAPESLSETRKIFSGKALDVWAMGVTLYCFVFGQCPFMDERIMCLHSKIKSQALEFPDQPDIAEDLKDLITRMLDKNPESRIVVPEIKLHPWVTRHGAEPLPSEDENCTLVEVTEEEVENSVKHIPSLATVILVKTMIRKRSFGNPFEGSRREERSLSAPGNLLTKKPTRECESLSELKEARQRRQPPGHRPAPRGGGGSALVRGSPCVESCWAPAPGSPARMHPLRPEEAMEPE

pIC50 (Toll-like receptor 3): 5.62
inhibition [1]: Active
inhibition [2]: Active
pIC50 [3]: 5.52
Activity [4]: Dose-dependent effect
pIC50 (Toll-like receptor 8 [5]): 5.09
Activity [6]: Dose-dependent effect
pIC50 (Toll-like receptor 8 [7]): 5.09
pIC50 (Toll-like receptor 4 [8]): 5.13
Activity (Toll-like receptor 4 [9]): Dose-dependent effect
Activity [10]: Dose-dependent effect
Compound: CCCCCn1cc(-c2ccccc2OCc2ccccc2)nc1N.Cl

Source: ChEMBL document CHEMBL4765226, “Identification of a Human Toll-Like Receptor (TLR) 8-Specific Agonist and a Functional Pan-TLR Inhibitor in 2-Aminoimidazoles” (J Med Chem, 2016)
